Consider 27 compounds from ChEMBL document CHEMBL1138769, “Antimitotic activity of 5-hydroxy-7-methoxy-2-phenyl-4-quinolones” (J Med Chem, 2004).

Structures are written as SMILES.

The subject of experiment [1] is K562. Description: Ability to induce cells in S phase. In kind it is functional, Homo sapiens. Set-up: concentration or dose not given beside the values. The essentials: (§1)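 K562 human leukemic cells exposed continuously to test compound at 5 μM for 24 h. 10⁶ cells/mL resuspended in propidium iodide, held at 4 °C overnight, analysed by flow cytometry for DNA content. Doublets and aggregates excluded on FL2-area/FL2-width plot. Fraction of population in G0/G1, S and G2/M calculated.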

In experiment [2] the test system is K562. Description: Ability to induce cells in G0/G1 phase. The arrangement: concentration or dose not given beside the values. The format is functional, Homo sapiens. In short, it runs like this: as §1
Experiment [3] deals with K562. The experiment is described as follows: Ability to induce cells in G2/M phase. The format is functional, Homo sapiens. The arrangement: concentration or dose not given beside the values. In short, it runs like this: as §1
For experiment [4], the system named is K562. The experiment is described as follows: Inhibitory concentration against K562 cell line. The format is functional, cell-based. To be noted: Homo sapiens. The essentials: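 MTT viability assay on exponentially growing K562 cells seeded at 3 × 10³ cells/well, grown 24 h before drug addition. After 72 h drug exposure MTT reagent added. Viability is absorbance as percent of untreated control wells. IC50 is the concentration giving 50% loss of viability. Triplicate wells, at least three separate experiments.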

The test system of experiment [5] is NCI-60 human tumor cell line panel (Homo sapiens). The experiment is described as follows: Growth inhibitory concentration is the concentration that reduced growth of NCI-60 cell lines by 50%.

For the compound `CCc1ccc(-c2cc(O)c3c(O)cc(OC)cc3n2)cc1`, the Activity in the experiment with K562 [1] was found to be 48%; with K562 [2], 26%; with K562 [3] it was 25%.
On to `COc1cc2nc(-c3ccccc3)cc(O)c2c(OC)c1OC`, for which the Activity in the experiment on K562 [1] stood at 48%; in the experiment with K562 [2], 47%; in the experiment on K562 [3], 5%.
Turning to `COc1cc(O)c2c(O)cc(-c3cccc(Cl)c3)nc2c1`, the Activity stood at 35% in the experiment on K562 [1], 33% with K562 [2] and 32% in the experiment on K562 [3].
Take `COc1cc(O)c2c(O)cc(-c3cccc(-c4ccccc4)c3)nc2c1`: the figures for the Activity in the experiment with K562 [1], with K562 [2] and in the experiment on K562 [3] were 45%, 46% and 9%, respectively.
One may read the IC50 as the concentration at which inhibition is half-maximal. The GI50 is the concentration at which growth is held to half of that of the control. In the experiment with K562 [4], `COc1cc(O)c2c(O)cc(-c3ccccc3)nc2c1` returned an IC50 of 1.8 µM. For the same compound, the results for the Activity in the experiment on K562 [1], in the experiment with K562 [2] and in the experiment with K562 [3] were 26%, 7% and 66%, respectively. This compound returned a GI50 in experiment [5] of 8.7 µM.
With `COc1cc(O)c2c(O)cc(-c3cccc(OC(F)(F)F)c3)nc2c1`, the Activity in the experiment on K562 [1] was 35%; in the experiment with K562 [2], 32%; with K562 [3], 32%.
As to `COc1cc(O)c2c(O)cc(-c3cccnc3)nc2c1`, the Activity came to 31% in the experiment on K562 [1], 24% in the experiment with K562 [2] and 45% in the experiment on K562 [3].
For the compound `COc1cc2nc(-c3ccccc3)cc(O)c2c(O)c1OC`, the Activity is given as 45% in the experiment with K562 [1], 47% in the experiment with K562 [2] and 8% with K562 [3].
Regarding `COc1cc(O)c2c(O)cc(-c3cccc(C(F)(F)F)c3)nc2c1`, the Activity in the experiment on K562 [1] came out at 38%; in the experiment on K562 [2], 41%; with K562 [3] it was 20%.
Consider `COc1cc(O)c2c(O)cc(-c3cccc(F)c3)nc2c1`, for which the IC50 in the experiment with K562 [4] stood at 0.8 µM. Further, the Activity in the experiment on K562 [1] turned out to be 30%; in the experiment on K562 [2] it was 9%; with K562 [3], 60%. Moreover, the GI50 in experiment [5] came to 14.5 µM.
Turning to `COc1cc(O)c2c(O)cc(-c3ccc(OC)c(F)c3)nc2c1`, the results for the Activity with K562 [1], in the experiment on K562 [2] and in the experiment on K562 [3] were 53%, 26% and 20%, respectively.
The compound `CC[C@]1(O)C[C@@H]2CN(CCc3c([nH]c4ccccc34)[C@@](C(=O)OC)(c3cc4c(cc3OC)N(C)[C@H]3[C@@](O)(C(=O)OC)[C@H](OC(C)=O)[C@]5(CC)C=CCN6CC[C@]43[C@@H]65)C2)C1` [VINBLASTINE] displayed an IC50 in the experiment on K562 [4] of 3 µM. In addition, the values for the Activity in the experiment on K562 [1], in the experiment on K562 [2] and in the experiment with K562 [3] were 30%, 33% and 37%, respectively.
For `COc1cc(O)c2c(O)cc(-c3cccc(I)c3)nc2c1`, the Activity in the experiment with K562 [1] was found to be 50%; in the experiment on K562 [2], 44%; with K562 [3], 6%.
As for `COc1cccc(-c2cc(O)c3c(O)cc(OC)cc3n2)c1`, the Activity in the experiment with K562 [1] stood at 41%; in the experiment with K562 [2], 28%; with K562 [3] it was 31%. Growth in experiment [5] was halved (GI50) at 9.7 µM.
On to `Oc1cccc2nc(-c3cccc(F)c3)cc(O)c12`, for which the values for the Activity in the experiment with K562 [1], in the experiment with K562 [2] and in the experiment with K562 [3] were 33%, 17% and 49%, respectively.
For `COc1cc(O)c2c(O)cc(-c3ccccc3F)nc2c1`, half-maximal inhibition in the experiment with K562 [4] (IC50) required 1.5 µM. For the same compound, the Activity amounted to 37% in the experiment with K562 [1], 23% in the experiment with K562 [2] and 41% in the experiment on K562 [3]. This compound also showed a GI50 in experiment [5] of 9.9 µM.
Turning to `COc1cc(O)c2c(O)cc(Cc3ccccc3)nc2c1`, the Activity in the experiment on K562 [1] stood at 50%; in the experiment with K562 [2], 41%; with K562 [3], 9%.
Consider `CCn1c(-c2ccccc2)cc(=O)c2c(O)cc(OC)cc21`, for which the Activity worked out at 46% with K562 [1], 43% in the experiment on K562 [2] and 11% in the experiment on K562 [3].
Consider `COc1cc(O)c2c(O)cc(-c3ccc(F)c(F)c3)nc2c1`, for which the Activity in the experiment on K562 [1] is listed as 69%; with K562 [2], 22%; in the experiment on K562 [3], 9%.
For `Oc1cccc2nc(-c3ccccc3)cc(O)c12`, in that order: 52%, 26% and 21%.
Turning to `COc1cc(O)c2c(O)cc(-c3ccc(F)cc3)nc2c1`, the Activity in the experiment with K562 [1] is listed as 36%; in the experiment on K562 [2] it was 54%; with K562 [3], 10%.
With `COc1cc(O)c2c(O)cc(-c3ccc(C)c(F)c3)nc2c1`, the results for the Activity in the experiment with K562 [1], in the experiment with K562 [2] and in the experiment with K562 [3] were 54%, 28% and 18%, respectively.
The matching figures for `COc1cc(O)c2c(O)cc(-c3cccc(Br)c3)nc2c1`: 37%, 51% and 12%.
Regarding `CC(=O)O[C@H]1C(=O)[C@@]2(C)[C@H]([C@H](OC(=O)c3ccccc3)[C@]3(O)C[C@H](OC(=O)[C@H](O)[C@@H](NC(=O)c4ccccc4)c4ccccc4)C(C)=C1C3(C)C)[C@]1(OC(C)=O)CO[C@@H]1C[C@@H]2O` [PACLITAXEL], the Activity is given as 18% with K562 [1], 11% with K562 [2] and 71% with K562 [3].
Regarding `CCn1c(-c2cccc(F)c2)cc(=O)c2c(O)cc(OC)cc21`, the Activity is reported as 28% in the experiment on K562 [1], 53% in the experiment on K562 [2] and 19% in the experiment with K562 [3].
Turning to `COc1cc(O)c2c(O)cc(-c3cc(F)cc(F)c3)nc2c1`, the results for the Activity in the experiment with K562 [1], in the experiment on K562 [2] and in the experiment with K562 [3] were 40%, 42% and 18%, respectively.
For `COc1cc(O)c2c(O)cc(-c3cccc(CCl)c3)nc2c1`, in that order: 51%, 30% and 18%.
